Results on five compounds are retold here after ChEMBL document CHEMBL3352331, “Anti-respiratory syncytial virus prenylated dihydroquinolone derivatives from the gorgonian-derived fungus Aspergillus sp. XS-20090B15” (J Nat Prod, 2014).

In series [1] the test system is Respiratory syncytial virus. Briefly: Antiviral activity against Respiratory syncytial virus infected in human Hep2 cells assessed as inhibition of virus-induced cytopathic effect after 72 hrs by XTT assay. It is filed as functional, organism-based. The conditions noted are these: HEp-2, 72 h. The method, boiled down: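 RSV-induced cytopathic effect inhibition in Hep-2 (human laryngeal carcinoma) cells, run by an established CPE-inhibition procedure. Ribavirin served as the positive control. Values are the mean of three replicate determinations.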
Background: Cytopathic effects are the visible damage that an infection or toxin causes in cultured cells.

Series [2] can be described thus: Cytotoxicity against human Hep2 cells after 48 hrs. It is filed as cell-based, HEp-2. The note with it: read-out: TC50.
A short description of series [3]: Therapeutic index, ratio of TC50 for human Hep2 cells to IC50 for Respiratory syncytial virus. Type of series: cell-based, HEp-2. The note with it: read-out: TI.

SMILES strings stand for the structures.

By IC50 is commonly meant the point on the concentration scale where inhibition reaches its midpoint. Regarding `CN[C@H](C(=O)O[C@@H]1CC[C@@](C)(/C=C/c2ccc3c(c2O)[C@@](O)(c2ccccc2)[C@H](OC)C(=O)N3)C[C@H]1C)C(C)C`, the half-maximal inhibitory concentration (IC50) in series [1] worked out at 0.042 µM. In addition, the CC50 at 48 h in series [2] was found to be 22 µM. For the same compound, the selectivity ratio in series [3] came to 520.
For `CO[C@@H]1C(=O)Nc2ccc(/C=C/[C@]3(C)CCC(=O)[C@H](C)C3)c(O)c2[C@@]1(O)c1ccccc1`, in series [1], the IC50 amounted to 6.6 µM. In addition, the CC50 at 48 h in series [2] was 27 µM. In addition, in series [3], the selectivity ratio was 4.
Turning to `CO[C@@H]1C(=O)Nc2ccc(/C=C/[C@]3(C)CCC(=O)[C@@H](C)C3)c(O)c2[C@@]1(O)c1ccccc1` [AFLAQUINOLONE A], the 50% inhibitory concentration (IC50) in series [1] was more than 50 µM.
As to `NC(=O)c1ncn([C@@H]2O[C@H](CO)[C@@H](O)[C@H]2O)n1` [RIBAVIRIN], the half-maximal inhibitory concentration (IC50) in series [1] was 20 µM. In series [2], the CC50 at 48 h was more than 3000 µM. Further, the selectivity ratio in series [3] was more than 150.
In the case of `CN[C@H](C(=O)O[C@@H]1CC[C@@](C)(/C=C/c2ccc3c(c2O)[C@@](O)(c2ccccc2)[C@H](OC)C(=O)N3)C[C@@H]1C)C(C)C`, the IC50 in series [1] was more than 50 µM.
